Experimental data published in ChEMBL document CHEMBL3526009, “Breast cancer resistance protein (ABCG2) determines distribution of genistein phase II metabolites: reevaluation of the roles of ABCG2 in the disposition of genistein” (Drug Metab Dispos, 2012).

Key:
[1] = tested on: Mus musculus; assay: Elimination rate constant in BCRP-/- mouse at 20 mg/kg, ip; assay type: ADME, organism-based; set-up: dose 20 mg/kg, route intraperitoneal; settings: in vivo
Outline: (§1)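 Male FVB or Bcrp1(−/−) mice (6–10 weeks), nonsoy chow ≥1 week, fasted 12 h. Single i.p. 20 mg/kg from 2 mg/ml solution in 100 mM sodium bicarbonate–PEG 300 (7:3), pH 10; n = 5. Serial tail blood at 10 time points under isoflurane; whole-blood genistein and conjugates by UPLC-MS/MS; noncompartmental analysis.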

[2] = Drug metabolism in wild-type FVB mouse small intestine S9 fraction assessed as compound sulfation rate at 10 uM by UPLC-MS/MS analysis; assay type: ADME, tissue-based; settings: s9, 10 µM
Outline: (§2)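 S9 from liver, small intestine or colon of FVB or Bcrp1(−/−) mice, 1 mg/ml protein, with 10 μM genistein in 50 mM potassium phosphate pH 7.4, 0.88 mM MgCl2, 4.4 mM saccharolactone, 0.022 mg/ml alamethicin. Glucuronidation started with 3.5 mM UDPGA; sulfation used 0.1 mM PAPS instead. 37°C, 60 min; n = 4.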

[3] = Drug metabolism in BCRP-/- mouse small intestine S9 fraction assessed as compound sulfation rate at 10 uM by UPLC-MS/MS analysis; assay type: ADME, tissue-based; settings: s9, 10 µM; outline: as §2
[4] = Drug metabolism in BCRP-/- mouse hepatic S9 fraction assessed as compound glucuronidation rate at 10 uM by UPLC-MS/MS analysis; assay type: ADME, Liver; settings: s9, 10 µM; outline: as §2
[5] = Drug metabolism in wild-type FVB mouse hepatic S9 fraction assessed as compound sulfation rate at 10 uM by UPLC-MS/MS analysis; assay type: ADME, Liver; settings: s9, 10 µM; outline: as §2
[6] = Drug metabolism in wild-type FVB mouse colon S9 fraction assessed as compound glucuronidation rate at 10 uM by UPLC-MS/MS analysis; assay type: ADME, tissue-based; settings: s9, 10 µM; outline: as §2
[7] = tested on: Blood; assay: Drug metabolism in Wistar rat blood at 3.8 uM after 4 hrs by UPLC-MS/MS analysis; assay type: ADME, tissue-based
Outline: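 Glucuronide mix (G-7-G plus G-4′-G, 3 μM) with 3.8 μM genistein incubated in fresh Wistar rat blood, 37°C shaking bath up to 4 h; sulfate runs used 0.8 μM sulfates plus 2.2 μM aglycone. Samples at 0, 60, 120, 240 min quenched with acetonitrile/daidzein, analysed by UPLC-MS/MS; 50 mM phosphate buffer pH 7.4 as negative control; n = 3.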

[8] = Cmax in BCRP-/- mouse at 2 mg/kg, po; assay type: ADME, organism-based; set-up: dose 2 mg/kg, route oral; settings: in vivo
Outline: (§3)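 Male wild-type FVB or Bcrp1(−/−) mice (6–10 weeks) on nonsoy chow ≥1 week, fasted 12 h with water, refed at 4 h. Oral gavage of 2 or 20 mg/kg as 4 mg/ml suspension in oral suspending vehicle; n = 5. Tail-snip blood at 10 time points under isoflurane, whole blood by UPLC-MS/MS (MRM); noncompartmental analysis.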

[9] = Drug metabolism in BCRP-/- mouse hepatic S9 fraction assessed as compound sulfation rate at 10 uM by UPLC-MS/MS analysis; assay type: ADME, Liver; settings: s9, 10 µM; outline: as §2
[10] = Biliary excretion in wild-type FVB mouse measured after 2.5 hrs post intestinal perfusion by UPLC-MS/MS analysis; assay type: ADME; settings: bile, read-out: Drug excretion
Outline: (§4)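 Gallbladder bile taken after 2.5 h of simultaneous small intestine/colon perfusion with 10 μM genistein (HBSS pH 7.4, 0.191 ml/min) in FVB or Bcrp1(−/−) mice (n = 4). Bile diluted 20-fold in HBSS, daidzein internal standard in acetonitrile added, dried and reconstituted. Genistein and conjugates quantified by UPLC-MS/MS.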

[11] = tested on: Mus musculus; assay: Half life in BCRP-/- mouse at 20 mg/kg, ip; assay type: ADME, organism-based; set-up: dose 20 mg/kg, route intraperitoneal; settings: in vivo; outline: as §1
[12] = tested on: Intestine; assay: Drug uptake in wild-type FVB mouse small intestine at 10 uM by UPLC-MS/MS analysis; assay type: ADME, tissue-based; settings: in vivo
Outline: (§5)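 In situ perfusion in FVB or Bcrp1(−/−) mice (n = 4): small intestine and colon (8–12 cm each) perfused together with 10 μM genistein in HBSS pH 7.4, 0.191 ml/min, 37°C. After 30-min washout, perfusate sampled at 60, 90, 120, 150 min; runs discarded if water flux >10% per 10 cm. Percent absorbed by UPLC-MS/MS.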

[13] = Half life in wild-type FVB mouse at 20 mg/kg, ip; assay type: ADME, organism-based; set-up: dose 20 mg/kg, route intraperitoneal; settings: in vivo; outline: as §1
[14] = AUC ( 0 to t) in BCRP-/- mouse at 2 mg/kg, po; assay type: ADME, organism-based; set-up: dose 2 mg/kg, route oral; settings: plasma; outline: as §3
[15] = Cmax in wild-type FVB mouse at 2 mg/kg, po; assay type: ADME, organism-based; set-up: dose 2 mg/kg, route oral; settings: in vivo; outline: as §3
[16] = AUC ( 0 to t) in wild-type FVB mouse at 20 mg/kg, ip; assay type: ADME, organism-based; set-up: dose 20 mg/kg, route intraperitoneal; settings: plasma; outline: as §1
[17] = Half life in BCRP-/- mouse at 2 mg/kg, po; assay type: ADME, organism-based; set-up: dose 2 mg/kg, route oral; settings: in vivo; outline: as §3
[18] = AUC ( 0 to t) in BCRP-/- mouse at 20 mg/kg, ip; assay type: ADME, organism-based; set-up: dose 20 mg/kg, route intraperitoneal; settings: plasma
[19] = Elimination rate constant in BCRP-/- mouse at 2 mg/kg, po; assay type: ADME, organism-based; set-up: dose 2 mg/kg, route oral; settings: in vivo; outline: as §3
[20] = tested on: BCRP; assay: Drug recovery in human Caco2 cells at 2 to 10 uM after 4 hrs by UPLC-MS/MS analysis in presence of BCRP inhibitor Ko143; assay type: ADME, cell-based; settings: Caco-2, with Ko143 (BCRP inhibitor, concentration not stated), read-out: Drug recovery
Outline: (§6)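 Caco-2 TC7 monolayers on 3 μm polycarbonate inserts, used 19–22 days post-seeding (TEER ≥460 Ω/cm2). Genistein 2 or 10 μM in HBSS pH 7.4 applied apically, ±5 μM Ko143 apically; sampling both sides at 0–4 h hourly with replacement, triplicate. Genistein and four conjugates plus intracellular amounts at 4 h by UPLC-MS/MS; mass balance versus dose added.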

[21] = organism: Mus musculus; assay: Drug uptake in BCRP-/- mouse small intestine at 10 uM by UPLC-MS/MS analysis; assay type: ADME, organism-based; settings: in vivo; outline: as §5
[22] = Drug recovery in human Caco2 cells at 2 to 10 uM after 4 hrs by UPLC-MS/MS analysis; assay type: ADME, cell-based; settings: Caco-2, read-out: Drug recovery; outline: as §6
[23] = Elimination rate constant in wild-type FVB mouse at 20 mg/kg, ip; assay type: ADME, organism-based; set-up: dose 20 mg/kg, route intraperitoneal; settings: in vivo; outline: as §1
[24] = Biliary excretion in BCRP-/- mouse measured after 2.5 hrs post intestinal perfusion by UPLC-MS/MS analysis; assay type: ADME; settings: bile, read-out: Drug excretion; outline: as §4
[25] = Drug metabolism in BCRP-/- mouse colon S9 fraction assessed as compound sulfation rate at 10 uM by UPLC-MS/MS analysis; assay type: ADME, tissue-based; settings: s9, 10 µM; outline: as §2
[26] = Drug metabolism in BCRP-/- mouse colon S9 fraction assessed as compound glucuronidation rate at 10 uM by UPLC-MS/MS analysis; assay type: ADME, tissue-based; settings: s9, 10 µM; outline: as §2
[27] = Cmax in BCRP-/- mouse at 50 mg/kg, po; assay type: ADME, organism-based; set-up: dose 50 mg/kg, route oral; settings: in vivo
[28] = Drug metabolism in wild-type FVB mouse small intestine S9 fraction assessed as compound glucuronidation rate at 10 uM by UPLC-MS/MS analysis; assay type: ADME, tissue-based; settings: s9, 10 µM; outline: as §2
[29] = Cmax in BCRP-/- mouse at 8 mg/kg, po; assay type: ADME, organism-based; set-up: dose 8 mg/kg, route oral; settings: in vivo
[30] = tested on: Colon; assay: Drug uptake in wild-type FVB mouse colon at 10 uM by UPLC-MS/MS analysis; assay type: ADME, tissue-based; settings: in vivo; outline: as §5
[31] = AUC (0 to 3 hrs) in wild-type FVB mouse at 50 mg/kg, po; assay type: ADME, organism-based; set-up: time < 3 hr, dose 50 mg/kg, route oral; settings: plasma
[32] = Cmax in wild-type FVB mouse at 20 mg/kg, ip; assay type: ADME, organism-based; set-up: dose 20 mg/kg, route intraperitoneal; settings: in vivo; outline: as §1
[33] = Drug metabolism in BCRP-/- mouse small intestine S9 fraction assessed as compound glucuronidation rate at 10 uM by UPLC-MS/MS analysis; assay type: ADME, tissue-based; settings: s9, 10 µM; outline: as §2
[34] = organism: Mus musculus; assay: Drug uptake in BCRP-/- mouse colon at 10 uM by UPLC-MS/MS analysis; assay type: ADME, organism-based; settings: in vivo; outline: as §5
[35] = Drug metabolism in wild-type FVB mouse hepatic S9 fraction assessed as compound glucuronidation rate at 10 uM by UPLC-MS/MS analysis; assay type: ADME, Liver; settings: s9, 10 µM; outline: as §2
[36] = Cmax in BCRP-/- mouse at 20 mg/kg, ip; assay type: ADME, organism-based; set-up: dose 20 mg/kg, route intraperitoneal; settings: in vivo; outline: as §1
[37] = Drug metabolism in wild-type FVB mouse colon S9 fraction assessed as compound sulfation rate at 10 uM by UPLC-MS/MS analysis; assay type: ADME, tissue-based; settings: s9, 10 µM; outline: as §2
[38] = AUC (0 to 3 hrs) in BCRP-/- mouse at 50 mg/kg, po; assay type: ADME, organism-based; set-up: time < 3 hr, dose 50 mg/kg, route oral; settings: plasma
[39] = Cmax in BCRP-/- mouse at 20 mg/kg, po; assay type: ADME, organism-based; set-up: dose 20 mg/kg, route oral; settings: in vivo; outline: as §3
[40] = Drug transport in human Caco2 cells assessed as basolateral excretion of compound at 2 uM after 4 hrs by UPLC-MS/MS analysis in presence of BCRP inhibitor Ko143; assay type: ADME, cell-based; settings: caco-2, 4 h; outline: as §6
[41] = AUC ( 0 to t) in wild-type FVB mouse at 20 mg/kg, po; assay type: ADME, organism-based; set-up: dose 20 mg/kg, route oral; settings: plasma; outline: as §3
[42] = AUC ( 0 to t) in BCRP-/- mouse at 20 mg/kg, po; assay type: ADME, organism-based; set-up: dose 20 mg/kg, route oral; settings: plasma; outline: as §3
[43] = AUC ( 0 to t) in wild-type FVB mouse at 2 mg/kg, po; assay type: ADME, organism-based, Plasma; set-up: dose 2 mg/kg, route oral; outline: as §3
[44] = Cmax in wild-type FVB mouse at 20 mg/kg, po; assay type: ADME, organism-based; set-up: dose 20 mg/kg, route oral; settings: in vivo; outline: as §3

Kel [1]: 0.52 h⁻¹
Drug metabolism [2]: metabolite_not_detected
Drug metabolism [3]: metabolite_not_detected
Drug metabolism [4]: 2737 pmol/min/mg
Drug metabolism [5]: 13.3 pmol/min/mg
Drug metabolism [6]: 78 pmol/min/mg
Stability [7]: Stable
Cmax [8]: 230 nM
Drug metabolism [9]: 7.9 pmol/min/mg
concentration at 2.5 h [10]: 9900 nM
t1/2 [11]: 2.8 h
Drug uptake [12]: 87%
half-life [13]: 4.8 h
AUC(0-t) [14]: 0.71 µM·h
Cmax [15]: 100 nM
AUC(0-t) [16]: 10 µM·h
half-life [17]: 3.8 h
AUC(0-t) [18]: 11.5 µM·h
k el [19]: 7.5e-05 s⁻¹
recovery at 4 h, up to 10 µM [20]: 87.8%
Drug uptake [21]: 74%
recovery at 4 h, up to 10 µM [22]: 92.3%
k el [23]: 6.39e-05 s⁻¹
concentration at 2.5 h [24]: 9100 nM
Drug metabolism [25]: 15.2 pmol/min/mg
Drug metabolism [26]: 117 pmol/min/mg
Cmax [27]: 200 nM
Drug metabolism [28]: metabolite_not_detected
Cmax [29]: 1100 nM
Drug uptake [30]: 46%
AUC(0-t) at 3 h [31]: 0.9 µM·h
Cmax [32]: 2680 nM
Drug metabolism [33]: metabolite_not_detected
Drug uptake [34]: 52%
Drug metabolism [35]: 1299 pmol/min/mg
Cmax [36]: 4420 nM
Drug metabolism [37]: 26.5 pmol/min/mg
AUC(0-t) at 3 h [38]: 5 µM·h
Cmax [39]: 3350 nM
Drug transport [40]: Not Active
AUC(0-t) [41]: 6.05 µM·h
AUC(0-t) [42]: 16.4 µM·h
AUC(0-t) [43]: 0.36 µM·h
Cmax [44]: 650 nM
Structure (SMILES): O=c1c(-c2ccc(O)cc2)coc2cc(O)cc(O)c12 [GENISTEIN]
